# Data as given in ChEMBL document CHEMBL1158368, “Synthesis of novel 3-(aryl)benzothieno[2,3-c]pyran-1-ones from Sonogashira products and intramolecular cyclization: Antitumoral activity evaluation” (2009).
# How the values were obtained:
# Format in all cases: functional
# [1] = system: NCI-H460; experiment: Cytotoxicity against human NCI-H460 cells after 48 hrs by SRB assay; details: NCI-H460, 48 h
# Outline: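 NCI-H460 cells were plated at 0.75 × 10⁴ cells/mL to keep growth exponential, left overnight to attach, and treated for 48 h at 37 °C in humidified 5% CO₂, with DMSO vehicle controls at up to 0.25%. Readout was SRB staining of in-situ-fixed cells, with solubilized dye measured at 492 nm. GI₅₀ (50% net growth inhibition) came from dose–response curves in duplicate.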
# [2] = system: CNS cell; experiment: Cytotoxicity against human CNS cells after 48 hrs by SRB assay
# Outline: (§1)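 Cells were seeded at 1.5 × 10⁵ cells/mL (MCF-7 and SF-268) so growth stayed exponential, attached overnight, then were exposed to compound for 48 h at 37 °C in humidified 5% CO₂. Untreated controls received DMSO vehicle at up to 0.25%. Cells were fixed in situ and stained with SRB; the bound dye was solubilized and read at 492 nm. GI₅₀ (50% inhibition of net growth) came from dose–response curves, run in duplicate.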
# [3] = system: MCF7; experiment: Cytotoxicity against human MCF7 cells after 48 hrs by SRB assay; details: MCF7, 48 h; outline: as §1
SMILES,GI50 [1],GI50 [2],GI50 [3]
O=c1oc(-c2ccccc2F)cc2c1sc1ccccc12,15.5 µM,12.4 µM,19.4 µM
COC(=O)c1sc2ccccc2c1C#Cc1ccccc1,58.9 µM,64.7 µM,71.6 µM
COc1ccc(-c2oc(=O)c3sc4ccccc4c3c2I)cc1,> 150 µM,> 150 µM,> 150 µM
O=c1oc(-c2ccc(F)cc2)c(I)c2c1sc1ccccc12,35.8 µM,20.7 µM,25.2 µM
O=c1oc(-c2ccc(F)cc2)cc2c1sc1ccccc12,> 25 µM,> 25 µM,> 25 µM
O=c1oc(-c2ccccc2)cc2c1sc1ccccc12,> 112 µM,> 112 µM,> 112 µM
COC(=O)c1sc2ccccc2c1C#Cc1ccccc1F,30.2 µM,25.7 µM,40.9 µM
COC(=O)c1sc2cc(OC)ccc2c1C#Cc1ccccc1F,10.3 µM,7.2 µM,11.4 µM
COc1ccc2c(c1)sc1c(=O)oc(-c3ccc(F)cc3)cc12,118 µM,28.9 µM,109 µM
COC(=O)c1sc2cc(OC)ccc2c1C#Cc1ccccc1,42.3 µM,54.9 µM,79.6 µM
COc1ccc2c(c1)sc1c(=O)oc(-c3ccc(F)cc3)c(I)c12,> 150 µM,> 150 µM,> 150 µM
COC(=O)c1sc2ccccc2c1C#Cc1ccc(F)cc1,56.2 µM,76.1 µM,60.6 µM
COc1ccc(-c2cc3c(sc4ccccc43)c(=O)o2)cc1,> 75 µM,> 75 µM,> 75 µM
COc1ccc2c(c1)sc1c(=O)oc(-c3ccccc3)cc12,> 75 µM,> 75 µM,> 75 µM
COC(=O)c1sc2ccccc2c1C#Cc1ccc(OC)cc1,103 µM,> 150 µM,90.6 µM
COC(=O)c1sc2cc(OC)ccc2c1C#Cc1ccc(F)cc1,10.1 µM,20.9 µM,12.6 µM
COc1ccc2c(c1)sc1c(=O)oc(-c3ccccc3F)c(I)c12,10.9 µM,11.3 µM,11.9 µM
COc1cccc2c1C(=O)c1c(O)c3c(c(O)c1C2=O)C[C@@](O)(C(=O)CO)C[C@@H]3O[C@H]1C[C@H](N)[C@H](O)[C@H](C)O1 [DOXORUBICIN],0.094 µM,0.094 µM,0.0428 µM
